Source: ChEMBL document CHEMBL1149258, “Synthesis and structure-activity relationships of novel histamine H1 antagonists: indolylpiperidinyl benzoic acid derivatives” (J Med Chem, 2004)
Calls of active or inactive are those of the source. Unless noted, the calls are words filed in the database; no cut-off is given here.

Assays:
[1] = molecular target: T1, Adrenergic receptor alpha-1 (Rattus norvegicus, UniProt P15823+P23944+P43140); assay: Displacement of [3H]prazosin from adrenergic alpha-1 receptor in rat brain membranes; assay type: cell membranes
T1 sequence (P15823 whole entry): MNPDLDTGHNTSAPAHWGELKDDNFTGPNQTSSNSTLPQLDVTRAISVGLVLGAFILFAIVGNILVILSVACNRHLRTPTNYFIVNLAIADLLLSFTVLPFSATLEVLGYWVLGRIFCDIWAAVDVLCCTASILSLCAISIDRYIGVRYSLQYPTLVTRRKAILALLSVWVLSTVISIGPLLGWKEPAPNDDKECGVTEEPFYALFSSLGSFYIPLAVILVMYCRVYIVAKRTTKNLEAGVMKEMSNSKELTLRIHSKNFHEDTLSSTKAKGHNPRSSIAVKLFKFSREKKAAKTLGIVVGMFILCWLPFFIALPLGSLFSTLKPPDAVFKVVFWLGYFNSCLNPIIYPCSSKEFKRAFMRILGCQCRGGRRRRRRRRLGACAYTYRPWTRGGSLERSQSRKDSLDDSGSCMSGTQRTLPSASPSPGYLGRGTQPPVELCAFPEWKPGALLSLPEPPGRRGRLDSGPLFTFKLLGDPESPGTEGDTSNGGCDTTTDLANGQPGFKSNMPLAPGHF
T1 sequence (P23944 whole entry): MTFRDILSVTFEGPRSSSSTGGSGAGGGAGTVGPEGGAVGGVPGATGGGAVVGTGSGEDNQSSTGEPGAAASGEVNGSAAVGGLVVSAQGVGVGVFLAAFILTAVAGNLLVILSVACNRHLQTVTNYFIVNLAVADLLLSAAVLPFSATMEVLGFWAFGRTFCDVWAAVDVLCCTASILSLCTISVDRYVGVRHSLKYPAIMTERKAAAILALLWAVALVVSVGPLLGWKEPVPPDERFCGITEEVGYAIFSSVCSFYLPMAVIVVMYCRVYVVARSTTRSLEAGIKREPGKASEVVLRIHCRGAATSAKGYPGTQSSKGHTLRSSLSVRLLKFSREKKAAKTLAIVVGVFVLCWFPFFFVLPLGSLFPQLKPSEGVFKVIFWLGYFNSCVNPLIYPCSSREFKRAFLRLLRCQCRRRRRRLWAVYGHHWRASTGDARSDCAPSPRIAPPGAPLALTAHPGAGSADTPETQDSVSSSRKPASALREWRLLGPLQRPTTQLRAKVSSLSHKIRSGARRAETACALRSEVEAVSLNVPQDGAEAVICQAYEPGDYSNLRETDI
T1 sequence (P43140 whole entry): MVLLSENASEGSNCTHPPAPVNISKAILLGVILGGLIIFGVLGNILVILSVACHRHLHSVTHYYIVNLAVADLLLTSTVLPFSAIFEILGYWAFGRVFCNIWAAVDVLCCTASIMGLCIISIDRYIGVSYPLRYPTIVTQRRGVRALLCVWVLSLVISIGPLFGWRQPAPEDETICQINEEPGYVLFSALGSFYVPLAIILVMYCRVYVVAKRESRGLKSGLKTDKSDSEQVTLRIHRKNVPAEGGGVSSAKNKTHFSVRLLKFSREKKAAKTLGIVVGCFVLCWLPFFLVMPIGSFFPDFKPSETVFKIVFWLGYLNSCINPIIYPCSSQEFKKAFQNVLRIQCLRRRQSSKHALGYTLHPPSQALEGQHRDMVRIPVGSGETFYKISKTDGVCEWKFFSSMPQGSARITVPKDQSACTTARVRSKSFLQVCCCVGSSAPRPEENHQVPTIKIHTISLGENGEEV
Outline: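 Rat brain membranes (340 µg protein/mL) with 0.25 nM [3H]-prazosin in 50 mM Tris-HCl pH 7.7, room temperature, 60 min, filtration. Nonspecific binding with 100 µM prazosin. Several concentrations run in duplicate; IC50 by nonlinear regression.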

[2] = tested on: Rattus norvegicus; assay: Inhibition of increase in histamine-induced cutaneous vascular permeability in orally dosed Wistar rat model after 4 hrs; assay type: functional; settings: po
Outline: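 Fasted male rats (150-175 g; n=5 per condition) dosed orally in 0.5% methylcellulose/0.1% Tween 80. At 4 h, under light ether, received four intradermal injections of 5 µg histamine, then 0.5% Evans Blue iv. Killed 1 h later. Papule area from maximum and minimum diameters (ellipse); inhibition of papule area; ED50 (mg/kg, po).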

[3] = tested on: Rattus norvegicus; assay: Inhibition of increase in histamine-induced cutaneous vascular permeability in orally dosed Wistar rat model after 8 hrs; assay type: functional; settings: po
Outline: (§1)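 Male Wistar rats (150-175 g), fasted, dosed orally in 0.5% methylcellulose/0.1% Tween 80 (10 mL/kg), n=5. At 1 or 8 h after dosing, four intradermal injections of 5 µg histamine were given, plus iv 0.5% Evans Blue. Papule area (ellipse) measured 1 h later. ED50 in mg/kg po.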

[4] = Half life in Wistar rat at 1 mg/kg, iv after 8 hrs; assay type: ADME, organism-based; set-up: dose 1 mg/kg, route intravenous; settings: in vivo
Outline: (§2)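 Male Wistar rats, fasted overnight, dosed iv at 1 mg/kg. Blood sampled from 0.1 to 24 h; plasma stored at -20 °C. Levels measured by isocratic HPLC-UV (225 nm) after on-line solid-phase extraction, or by HPLC-MS (ESI+) for one analyte. Parameters from noncompartmental analysis.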

[5] = molecular target: Histamine H1 receptor (Mus musculus) (UniProt P70174); assay: Ex vivo displacement of [3H]mepyramine from brain histamine H1 receptor in orally dosed Swiss Albino mouse; assay type: functional, organism-based
Outline: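 Overnight-fasted male mice (20-25 g) dosed orally at several doses (0.5% methylcellulose/0.1% Tween 80, 10 mL/kg), killed 90 min later. Whole brain homogenised in ice-cold 0.05 M Na+/K+ phosphate pH 7.4; aliquots incubated in triplicate with 2 nM final [3H]-mepyramine, 40 min at 30 °C, then filtered. Nonspecific binding from 30 mg/kg po D-chlorpheniramine; total binding from vehicle. Three animals per dose; ED50 reported.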

[6] = Volume of distribution at steady state in Wistar rat at 1 mg/kg, iv after 8 hrs; assay type: ADME, organism-based; set-up: dose 1 mg/kg, route intravenous; settings: in vivo, read-out: Vss; outline: as §2
[7] = Clearance in Wistar rat at 1 mg/kg, iv after 8 hrs; assay type: ADME, organism-based; set-up: dose 1 mg/kg, route intravenous; settings: in vivo; outline: as §2
[8] = molecular target: Histamine H1 receptor (Cavia porcellus) (UniProt P31389); assay: Displacement of [3H]mepyramine from histamine H1 receptor in guinea pig cerebellum membranes at […]; assay type: cell membranes; settings: Membrane
Outline: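 Guinea-pig cerebellum membranes (160 µg/mL) incubated at 30 °C for 30 min with 0.7 nM [3H]-mepyramine, 0.5 mL final volume; filtration, bound radioactivity counted. Nonspecific binding with 10 µM promethazine. At least six concentrations in duplicate; IC50 by nonlinear regression. Stocks 10^-2 M in DMSO, further dilutions in 50% DMSO.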

[9] = molecular target: Adrenergic receptor alpha-1 (Rattus norvegicus) (UniProt P15823+P23944+P43140); assay: Displacement of [3H]prazosin from adrenergic alpha-1 receptor in rat brain membranes at 10 uM; assay type: cell membranes
[10] = tested on: Rattus norvegicus; assay: Inhibition of increase in histamine-induced cutaneous vascular permeability in orally dosed Wistar rat model after 1 hrs; assay type: functional; settings: po; outline: as §1
[11] = tested on: Cavia porcellus; assay: Effect on QT interval prolongation in Dunkin-Hartley guinea pigs at 10 mg/kg, iv; assay type: functional, organism-based; set-up: dose 10 mg/kg
[12] = molecular target: CYP3A4 (Homo sapiens, UniProt P08684); assay: Inhibition of CYP3A4 in human microsomes at 25 uM; assay type: ADME, Microsome
[13] = molecular target: Histamine H1 receptor (Cavia porcellus, UniProt P31389); assay: Displacement of [3H]mepyramine from histamine H1 receptor in guinea pig cerebellum membranes; assay type: cell membranes, Membrane
Outline: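 Guinea pig cerebellum membranes (160 µg/mL) incubated with 0.7 nM [3H]-mepyramine at 30 °C for 30 min, 0.5 mL final volume, ended by filtration. Nonspecific binding with 10 µM promethazine. At least six concentrations in duplicate; IC50 by nonlinear regression. Compound stocks 10^-2 M in DMSO, diluted in 50% DMSO.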

[14] = tested on: Cavia porcellus; assay: Effect on QT interval prolongation in Dunkin-Hartley guinea pigs at 30 mg/kg, iv; assay type: functional, organism-based; set-up: dose 30 mg/kg
Outline: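 Male guinea pigs (500-600 g), urethane 1.5 g/kg anaesthesia, ventilated (10 mL/kg, 60 cycles/min). Stabilised at least 30 min, then 3-min jugular iv perfusion at 3, 10 and 30 mg/kg. Surface ECG recorded at end of perfusion and at 15, 30, 45 and 60 min. QTc by Bazett; change in ms from baseline. Vehicle-only controls.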

[15] = tested on: Cavia porcellus; assay: Effect on QT interval prolongation in Dunkin-Hartley guinea pigs at 3 mg/kg, iv; assay type: functional, organism-based; set-up: dose 3 mg/kg

Sequence of Histamine H1 receptor (Mus musculus) (P70174 whole entry): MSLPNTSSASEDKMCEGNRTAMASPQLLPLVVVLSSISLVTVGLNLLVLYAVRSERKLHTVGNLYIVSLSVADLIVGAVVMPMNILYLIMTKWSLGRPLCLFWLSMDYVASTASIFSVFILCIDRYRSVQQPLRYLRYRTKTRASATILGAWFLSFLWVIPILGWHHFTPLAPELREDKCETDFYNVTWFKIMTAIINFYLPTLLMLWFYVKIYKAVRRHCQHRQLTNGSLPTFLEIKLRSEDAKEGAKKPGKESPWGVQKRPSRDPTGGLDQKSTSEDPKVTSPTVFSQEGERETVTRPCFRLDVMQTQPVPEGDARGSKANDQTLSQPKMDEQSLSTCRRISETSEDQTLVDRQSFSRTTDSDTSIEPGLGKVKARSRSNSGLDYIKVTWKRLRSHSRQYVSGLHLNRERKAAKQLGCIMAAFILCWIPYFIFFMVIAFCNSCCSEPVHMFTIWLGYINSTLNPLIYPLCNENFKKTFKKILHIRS
Sequence of Histamine H1 receptor (P31389 whole entry): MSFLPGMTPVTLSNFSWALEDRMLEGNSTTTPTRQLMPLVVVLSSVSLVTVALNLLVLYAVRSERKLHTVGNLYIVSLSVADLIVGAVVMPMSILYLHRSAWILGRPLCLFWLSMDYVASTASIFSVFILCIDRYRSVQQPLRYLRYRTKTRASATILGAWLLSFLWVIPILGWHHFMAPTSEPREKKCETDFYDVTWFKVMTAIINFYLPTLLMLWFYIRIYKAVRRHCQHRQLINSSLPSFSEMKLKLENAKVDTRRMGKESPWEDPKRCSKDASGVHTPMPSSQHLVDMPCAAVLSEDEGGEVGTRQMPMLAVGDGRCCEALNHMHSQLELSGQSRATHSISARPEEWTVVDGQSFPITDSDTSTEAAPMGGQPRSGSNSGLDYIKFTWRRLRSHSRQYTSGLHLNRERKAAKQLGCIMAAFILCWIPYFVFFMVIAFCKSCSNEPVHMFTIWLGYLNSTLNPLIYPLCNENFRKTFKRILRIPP
Sequence of CYP3A4 (P08684 whole entry): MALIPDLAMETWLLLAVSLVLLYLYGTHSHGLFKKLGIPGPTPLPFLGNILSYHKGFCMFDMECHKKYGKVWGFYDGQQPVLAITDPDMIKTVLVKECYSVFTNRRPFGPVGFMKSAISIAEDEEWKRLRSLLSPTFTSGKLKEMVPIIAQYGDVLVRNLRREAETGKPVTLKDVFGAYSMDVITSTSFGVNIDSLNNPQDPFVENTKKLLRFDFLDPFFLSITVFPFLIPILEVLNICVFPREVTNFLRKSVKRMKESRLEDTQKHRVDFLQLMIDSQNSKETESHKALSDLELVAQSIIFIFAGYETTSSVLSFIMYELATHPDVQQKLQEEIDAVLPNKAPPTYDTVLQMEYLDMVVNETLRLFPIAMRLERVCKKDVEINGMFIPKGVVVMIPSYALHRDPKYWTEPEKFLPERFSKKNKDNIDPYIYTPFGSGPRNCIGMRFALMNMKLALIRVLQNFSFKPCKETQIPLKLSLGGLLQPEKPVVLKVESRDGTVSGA
Sequence of Histamine H1 receptor (Cavia porcellus) (P31389 whole entry): as the sequence (P31389 whole entry) above

IC50 [1] | half-life [4] | ED50 [5] | Vd [6] | clearance [7] | IC50 [13] | SMILES | ED50 [2] | ED50 [3] | Activity [8] | Activity [9] | ED50 [10] | Activity [11] | inhibition at 25 µM [12] | Activity [14] | Activity [15]
> 10 µM | 1.6 h | 100 mg/kg | 0.4 L/kg | 0.4 L/h/kg |  | CCCCn1cc(C2CCN(CCOc3ccccc3C(=O)O)CC2)c2ccccc21 | 0.74 mg/kg | 0.8 mg/kg (antagonist) |  |  |  |  |  |  | 
> 10 µM | 3.4 h | 40 mg/kg | 0.3 L/kg | 0.1 L/h/kg | 0.14 µM (antagonist) | COCCn1cc(C2CCN(CCOc3ccccc3C(=O)O)CC2)c2ccc(F)cc21 | 0.29 mg/kg | 0.13 mg/kg (antagonist) |  |  | 0.16 mg/kg |  | 15% | inactive | 
10 µM | 1.1 h | 8 mg/kg | 0.7 L/kg | 0.6 L/h/kg |  | CCOCCn1cc(C2CCN(CCOc3ccccc3C(=O)O)CC2)c2ccccc21 | 0.1 mg/kg | 0.22 mg/kg (antagonist) |  |  | 0.02 mg/kg | inactive | 0% |  | 
> 10 µM | 0.9 h | > 100 mg/kg | 0.5 L/kg | 0.8 L/h/kg | 0.155 µM (antagonist) | CCOCCn1cc(C2CCN(CCOc3ccccc3C(=O)O)CC2)c2cc(OC)ccc21 | 0.035 mg/kg | 0.08 mg/kg (antagonist) |  |  |  |  |  |  | 
> 10 µM |  | 10 mg/kg |  |  | 0.047 µM (antagonist) | CCCCn1cc(C2CCN(CCOc3ccccc3C(=O)O)CC2)c2ccc(F)cc21 | 0.07 mg/kg | 0.14 mg/kg (antagonist) |  |  |  |  |  |  | 
6.5 µM | 2.9 h | > 100 mg/kg | 0.5 L/kg | 0.3 L/h/kg |  | O=C(O)c1ccccc1OCCN1CCC(c2cn(CCC3OCCO3)c3ccccc23)CC1 | 0.46 mg/kg | 0.9 mg/kg (antagonist) |  |  |  |  |  |  | 
> 10 µM |  | 19 mg/kg |  |  | 0.042 µM (antagonist) | O=C(O)c1ccccc1OCCN1CCC(c2cn(Cc3ccoc3)c3cc(F)ccc23)CC1 | 0.12 mg/kg | 0.17 mg/kg (antagonist) |  |  |  |  |  |  | 

The next lines start with the compound.

SMILES | IC50 [1] | half-life [4] | ED50 [5] | Vd [6] | clearance [7] | IC50 [13] | ED50 [2] | ED50 [3] | Activity [8] | Activity [9] | ED50 [10] | Activity [11] | inhibition at 25 µM [12] | Activity [14] | Activity [15]
CCOCCn1cc(C2CCN(Cc3ncccc3C(=O)O)CC2)c2ccccc21 |  |  |  |  |  |  |  |  | 11% | 4% |  |  |  |  | 
COc1ccc(CN2CCC(c3cn(Cc4cccs4)c4ccccc34)CC2)cc1C(=O)O | > 10 µM | 3.1 h | 11.5 mg/kg | 1.8 L/kg | 0.6 L/h/kg |  | 0.24 mg/kg | 0.56 mg/kg (antagonist) |  |  | 0.32 mg/kg | inactive | -5% |  | 
CCOC(=O)N1CCC(=C2c3ccc(Cl)cc3CCc3cccnc32)CC1 [LORATADINE] |  |  |  |  |  |  |  |  |  |  | 0.75 mg/kg | inactive |  |  | 
COCCn1cc(C2CCN(Cc3ccc(OC)c(C(=O)O)c3)CC2)c2ccccc21 | > 10 µM | 3.9 h | 9.5 mg/kg | 0.6 L/kg | 0.2 L/h/kg |  | 0.05 mg/kg | 0.14 mg/kg (antagonist) |  |  | 0.03 mg/kg |  | -9% | inactive | 
COc1ccc(CN2CCC(c3cn(Cc4cccs4)c4cc(F)ccc34)CC2)cc1C(=O)O | > 10 µM | 3.8 h | 29 mg/kg | 1.1 L/kg | 0.3 L/h/kg |  | 0.2 mg/kg | 0.66 mg/kg (antagonist) |  |  |  |  |  |  | 
CCOCCn1cc(C2CCN(Cc3ccc(C(=O)O)cc3)CC2)c2ccccc21 |  |  | 4.5 mg/kg |  |  |  |  | 0.15 mg/kg (antagonist) | 7% | 8% |  |  |  |  | 
O=C(O)COCCN1CCN(C(c2ccccc2)c2ccc(Cl)cc2)CC1 (centres undefined) |  |  |  |  |  |  |  |  |  |  |  |  |  |  | inactive
